What all share (assay type): functional, cell-based
Test [1] can be described thus: Cytotoxicity against human H460 cells after 48 hrs by MTT assay. Conditions: NCI-H460, 48 h. In a few lines:
(§1)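 Cells in RPMI1640 with 15% FBS were trypsinized (0.25%) and seeded at 1 × 10^5/mL, then incubated 24 h at 37 °C in 5% CO2. Agents were added at final concentrations of 50, 10, 2, 0.4 and 0.08 for a further 48 h. MTT (0.5%) was applied for 4 h, formazan dissolved in DMSO, and OD read at 570 nm. % inhibition = (OD0−ODS)/OD0; IC50 was taken as 50% growth inhibition. Mean of three experiments in triplicate.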
In general terms: Formazan colour is commonly taken as a measure of viable cells.

A further test deals with SW-620. Briefly: Cytotoxicity against human SW620 cells after 48 hrs by MTT assay. Conditions: SW-620, 48 h. In a few lines:
as §1

A further test deals with COLO 205. Briefly: Cytotoxicity against human COLO205 cells after 48 hrs by MTT assay. Conditions: COLO 205, 48 h. In a few lines: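 COLO205 cells were grown in RPMI1640 with 15% FBS, seeded at 2 × 10^5/mL, and incubated 24 h at 37 °C in 5% CO2. Agents were then given at final 50, 10, 2, 0.4 and 0.08 for 48 h. Read-out used 0.5% MTT for 4 h, DMSO solubilization and OD at 570 nm. Inhibition = (OD0−ODS)/OD0; IC50 = concentration giving 50% inhibition. Mean of three experiments in triplicate.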

Structures are written as SMILES. ≈ marks a conversion by molar mass, not a printed value.

For `CC(=O)O[C@@H]1C[C@@]2(C)[C@@H]3CC=C4[C@@H](C[C@H](O)[C@@H](O)C4(C)C)[C@]3(C)C(=O)C[C@]2(C)[C@H]1C(C)(O)C(=O)/C=C/C(C)(C)O` (stereo partly drawn), the IC50 (commonly the midpoint of a concentration-inhibition curve) in test [1] was determined as 3.43 mg/L (≈ 6.12 µM); in the test on SW-620, 0.42 mg/L (≈ 0.749 µM); in the test with COLO 205, 0.44 mg/L (≈ 0.785 µM).

With `C/C(C=O)=C\CC[C@@H](C)[C@H]1CC[C@@]2(C)[C@@H]3CC=C4[C@@H](CC[C@H](O[C@@H]5O[C@H](CO)[C@@H](O)[C@H](O)[C@H]5O)C4(C)C)[C@]3(C)C(=O)C[C@]12C`, the IC50 in test [1] amounted to 0.46 mg/L (≈ 0.746 µM); with SW-620, 0.64 mg/L (≈ 1.04 µM); with COLO 205, 0.78 mg/L (≈ 1.26 µM).

Consider `CC(=O)O[C@@H]1C[C@@]2(C)[C@@H]3CC=C4[C@@H](C[C@H](O[C@@H]5O[C@H](CO)[C@@H](O)[C@H](O)[C@H]5O)[C@@H](O)C4(C)C)[C@]3(C)C(=O)C[C@]2(C)[C@H]1C(C)(O)C(=O)/C=C/C(C)(C)OC(C)=O` (stereo partly drawn), for which the IC50 in test [1] was found to be 8.55 mg/L (≈ 11.2 µM); in the test on SW-620, 6.63 mg/L (≈ 8.67 µM); with COLO 205 it was 24.9 mg/L (≈ 32.6 µM).

As for `C[C@H](CCC=C(CO)CO)[C@H]1CC[C@@]2(C)[C@@H]3CC=C4[C@@H](CC[C@H](O[C@@H]5O[C@H](CO)[C@@H](O)[C@H](O)[C@H]5O)C4(C)C)[C@]3(C)[C@H](O)C[C@]12C`, the IC50 in test [1] is 2.96 mg/L (≈ 4.65 µM); in the test on SW-620, 1.99 mg/L (≈ 3.12 µM); in the test with COLO 205 it was 3.84 mg/L (≈ 6.03 µM).

For `CC(=O)OC(C)(C)CCC(=O)[C@](C)(O)[C@H]1[C@H](O)C[C@@]2(C)[C@@H]3CC=C4[C@@H](C[C@H](O)[C@@H](O)C4(C)C)[C@]3(C)C(=O)C[C@]12C` [HEMSLECIN A], the IC50 in test [1] is 11.5 mg/L (≈ 20.5 µM); in the test with SW-620 it was 1.11 mg/L (≈ 1.97 µM); with COLO 205, 1.09 mg/L (≈ 1.94 µM).

For `CC(C)(O)CCC(=O)[C@](C)(O)[C@H]1[C@H](O)C[C@@]2(C)[C@@H]3CC=C4[C@@H](C[C@H](O)[C@@H](O)C4(C)C)[C@]3(C)C(=O)C[C@]12C`, the IC50 in test [1] came out at 7.09 mg/L (≈ 13.6 µM); in the test with SW-620 it was 1.03 mg/L (≈ 1.98 µM); in the test on COLO 205, 0.64 mg/L (≈ 1.23 µM).

Values taken from ChEMBL document CHEMBL3259741, “Three new cucurbitane triterpenoids from Hemsleya penxianensis and their cytotoxic activities” (Bioorg Med Chem Lett, 2014).
